Measured values: ChEMBL document CHEMBL4689842, “EUbOPEN Chemogenomics Library wave 1” (2021)

Test system: Fibroblast
Assay: Multiplex assay against human fibroblast
Format: toxicity, cell-based
Summary of the method: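 Hoechst33342, BioTracker Green Microtubule Cytoskeleton Dye, MitoTracker Red and Annexin V Alexa Fluor 680 were added to live cells at seeding, and imaging on a CQ1 microscope at 37°C and 5% CO2 followed compound addition. Gating by CellPathfinder machine learning separated cells into Hoechst high-intensity objects or normal cells, then normal cells into healthy, pyknosed or fragmented nuclei, then pyknosed cells into mitotic or apoptotic. Per cents of healthy-nucleus cells are reported for the tubulin, mitochondrial-mass and membrane-permeability phenotypes.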

[1] = 12 h, 1 µM, compound concentration 1 uM, replicate 1
[2] = 12 h, 1 µM, compound concentration 1 uM, replicate 2
[3] = 12 h, 10 µM, compound concentration 10 uM, replicate 1
[4] = 12 h, 10 µM, compound concentration 10 uM, replicate 2
[5] = 24 h, 1 µM, compound concentration 1 uM, replicate 1
[6] = 24 h, 1 µM, compound concentration 1 uM, replicate 2
[7] = 24 h, 10 µM, compound concentration 10 uM, replicate 1
[8] = 24 h, 10 µM, compound concentration 10 uM, replicate 2
[9] = 48 h, 1 µM, compound concentration 1 uM, replicate 1
[10] = 48 h, 1 µM, compound concentration 1 uM, replicate 2
[11] = 48 h, 10 µM, compound concentration 10 uM, replicate 1
[12] = 48 h, 10 µM, compound concentration 10 uM, replicate 2

O=C(Nc1ccc(Cl)cc1)Nc1cccc(-c2cccc(N3CCCC3)n2)c1
Population Apoptotic (%) [1]: 45%
Population Fragmented Nuclei (%) [1]: 32%
Population Healthy Nuclei (%) [1]: 41%
Population Hoechst High Intensity Objects (%) [1]: 18%
Population Membrane Permeable-Phenotype (%) [1]: 43%
Population Mitochondria Different-Phenotype (%) [1]: 5%
Population Mitotic Cells (%) [1]: 54%
Population Normal (%) [1]: 81%
Population Pyknosed Nuclei (%) [1]: 26%
Population Tubulin-Different-Phenotype (%) [1]: 35%
Total Cell Count [1]: 110
Population Apoptotic (%) [2]: 25%
Population Fragmented Nuclei (%) [2]: 17%
Population Healthy Nuclei (%) [2]: 76%
Population Hoechst High Intensity Objects (%) [2]: 7%
Population Membrane Permeable-Phenotype (%) [2]: 10%
Population Mitochondria Different-Phenotype (%) [2]: 8%
Population Mitotic Cells (%) [2]: 75%
Population Normal (%) [2]: 92%
Population Pyknosed Nuclei (%) [2]: 6%
Population Tubulin-Different-Phenotype (%) [2]: 12%
Total Cell Count [2]: 83
Population Apoptotic (%) [3]: 66%
Population Fragmented Nuclei (%) [3]: 21%
Population Healthy Nuclei (%) [3]: 23%
Population Hoechst High Intensity Objects (%) [3]: 35%
Population Membrane Permeable-Phenotype (%) [3]: 40%
Population Mitochondria Different-Phenotype (%) [3]: 0%
Population Mitotic Cells (%) [3]: 34%
Population Normal (%) [3]: 64%
Population Pyknosed Nuclei (%) [3]: 54%
Population Tubulin-Different-Phenotype (%) [3]: 54%
Total Cell Count [3]: 142
Population Apoptotic (%) [4]: 72%
Population Fragmented Nuclei (%) [4]: 3%
Population Healthy Nuclei (%) [4]: 78%
Population Hoechst High Intensity Objects (%) [4]: 7%
Population Membrane Permeable-Phenotype (%) [4]: 69%
Population Mitochondria Different-Phenotype (%) [4]: 7%
Population Mitotic Cells (%) [4]: 27%
Population Normal (%) [4]: 92%
Population Pyknosed Nuclei (%) [4]: 17%
Population Tubulin-Different-Phenotype (%) [4]: 74%
Total Cell Count [4]: 69
Population Apoptotic (%) [5]: 50%
Population Fragmented Nuclei (%) [5]: 31%
Population Healthy Nuclei (%) [5]: 52%
Population Hoechst High Intensity Objects (%) [5]: 13%
Population Membrane Permeable-Phenotype (%) [5]: 23%
Population Mitochondria Different-Phenotype (%) [5]: 0%
Population Mitotic Cells (%) [5]: 50%
Population Normal (%) [5]: 86%
Population Pyknosed Nuclei (%) [5]: 15%
Population Tubulin-Different-Phenotype (%) [5]: 42%
Total Cell Count [5]: 103
Population Apoptotic (%) [6]: 20%
Population Fragmented Nuclei (%) [6]: 18%
Population Healthy Nuclei (%) [6]: 75%
Population Hoechst High Intensity Objects (%) [6]: 6%
Population Membrane Permeable-Phenotype (%) [6]: 7%
Population Mitochondria Different-Phenotype (%) [6]: 3%
Population Mitotic Cells (%) [6]: 80%
Population Normal (%) [6]: 93%
Population Pyknosed Nuclei (%) [6]: 6%
Population Tubulin-Different-Phenotype (%) [6]: 12%
Total Cell Count [6]: 94
Population Apoptotic (%) [7]: 91%
Population Fragmented Nuclei (%) [7]: 17%
Population Healthy Nuclei (%) [7]: 24%
Population Hoechst High Intensity Objects (%) [7]: 31%
Population Membrane Permeable-Phenotype (%) [7]: 45%
Population Mitochondria Different-Phenotype (%) [7]: 33%
Population Mitotic Cells (%) [7]: 8%
Population Normal (%) [7]: 68%
Population Pyknosed Nuclei (%) [7]: 58%
Population Tubulin-Different-Phenotype (%) [7]: 50%
Total Cell Count [7]: 145
Population Apoptotic (%) [8]: 72%
Population Fragmented Nuclei (%) [8]: 13%
Population Healthy Nuclei (%) [8]: 54%
Population Hoechst High Intensity Objects (%) [8]: 25%
Population Membrane Permeable-Phenotype (%) [8]: 46%
Population Mitochondria Different-Phenotype (%) [8]: 15%
Population Mitotic Cells (%) [8]: 27%
Population Normal (%) [8]: 74%
Population Pyknosed Nuclei (%) [8]: 31%
Population Tubulin-Different-Phenotype (%) [8]: 46%
Total Cell Count [8]: 81
Population Apoptotic (%) [9]: 55%
Population Fragmented Nuclei (%) [9]: 40%
Population Healthy Nuclei (%) [9]: 51%
Population Hoechst High Intensity Objects (%) [9]: 14%
Population Membrane Permeable-Phenotype (%) [9]: 33%
Population Mitochondria Different-Phenotype (%) [9]: 1%
Population Mitotic Cells (%) [9]: 44%
Population Normal (%) [9]: 85%
Population Pyknosed Nuclei (%) [9]: 7%
Population Tubulin-Different-Phenotype (%) [9]: 28%
Total Cell Count [9]: 135
Population Apoptotic (%) [10]: 0%
Population Fragmented Nuclei (%) [10]: 28%
Population Healthy Nuclei (%) [10]: 70%
Population Hoechst High Intensity Objects (%) [10]: 12%
Population Membrane Permeable-Phenotype (%) [10]: 22%
Population Mitotic Cells (%) [10]: 100%
Population Normal (%) [10]: 87%
Population Pyknosed Nuclei (%) [10]: 1%
Population Tubulin-Different-Phenotype (%) [10]: 34%
Total Cell Count [10]: 107
Population Apoptotic (%) [11]: 94%
Population Fragmented Nuclei (%) [11]: 19%
Population Healthy Nuclei (%) [11]: 17%
Population Hoechst High Intensity Objects (%) [11]: 45%
Population Membrane Permeable-Phenotype (%) [11]: 35%
Population Mitochondria Different-Phenotype (%) [11]: 28%
Population Mitotic Cells (%) [11]: 5%
Population Normal (%) [11]: 54%
Population Pyknosed Nuclei (%) [11]: 63%
Population Tubulin-Different-Phenotype (%) [11]: 50%
Total Cell Count [11]: 151
Population Apoptotic (%) [12]: 95%
Population Fragmented Nuclei (%) [12]: 16%
Population Healthy Nuclei (%) [12]: 9%
Population Hoechst High Intensity Objects (%) [12]: 63%
Population Membrane Permeable-Phenotype (%) [12]: 27%
Population Mitochondria Different-Phenotype (%) [12]: 18%
Population Mitotic Cells (%) [12]: 4%
Population Normal (%) [12]: 36%
Population Pyknosed Nuclei (%) [12]: 73%
Population Tubulin-Different-Phenotype (%) [12]: 36%
Total Cell Count [12]: 325

S=C(NCCCc1c[nH]cn1)NCCCN(Cc1ccc(Cl)c(Cl)c1)c1ccc(Br)cn1
Population Apoptotic (%) [1]: 52%
Population Fragmented Nuclei (%) [1]: 28%
Population Healthy Nuclei (%) [1]: 42%
Population Hoechst High Intensity Objects (%) [1]: 13%
Population Membrane Permeable-Phenotype (%) [1]: 28%
Population Mitochondria Different-Phenotype (%) [1]: 11%
Population Mitotic Cells (%) [1]: 47%
Population Normal (%) [1]: 86%
Population Pyknosed Nuclei (%) [1]: 28%
Population Tubulin-Different-Phenotype (%) [1]: 55%
Total Cell Count [1]: 140
Population Apoptotic (%) [2]: 0%
Population Fragmented Nuclei (%) [2]: 17%
Population Healthy Nuclei (%) [2]: 82%
Population Hoechst High Intensity Objects (%) [2]: 15%
Population Membrane Permeable-Phenotype (%) [2]: 8%
Population Mitochondria Different-Phenotype (%) [2]: 8%
Population Mitotic Cells (%) [2]: 0%
Population Normal (%) [2]: 84%
Population Pyknosed Nuclei (%) [2]: 0%
Population Tubulin-Different-Phenotype (%) [2]: 4%
Total Cell Count [2]: 79
Population Apoptotic (%) [3]: 46%
Population Fragmented Nuclei (%) [3]: 18%
Population Healthy Nuclei (%) [3]: 8%
Population Hoechst High Intensity Objects (%) [3]: 20%
Population Membrane Permeable-Phenotype (%) [3]: 66%
Population Mitochondria Different-Phenotype (%) [3]: 11%
Population Mitotic Cells (%) [3]: 53%
Population Normal (%) [3]: 79%
Population Pyknosed Nuclei (%) [3]: 72%
Population Tubulin-Different-Phenotype (%) [3]: 88%
Total Cell Count [3]: 133
Population Apoptotic (%) [4]: 93%
Population Fragmented Nuclei (%) [4]: 25%
Population Healthy Nuclei (%) [4]: 2%
Population Hoechst High Intensity Objects (%) [4]: 11%
Population Membrane Permeable-Phenotype (%) [4]: 100%
Population Mitochondria Different-Phenotype (%) [4]: 100%
Population Mitotic Cells (%) [4]: 6%
Population Normal (%) [4]: 88%
Population Tubulin-Different-Phenotype (%) [4]: 100%
Total Cell Count [4]: 33
Population Apoptotic (%) [5]: 66%
Population Fragmented Nuclei (%) [5]: 32%
Population Healthy Nuclei (%) [5]: 48%
Population Hoechst High Intensity Objects (%) [5]: 17%
Population Membrane Permeable-Phenotype (%) [5]: 19%
Population Mitochondria Different-Phenotype (%) [5]: 11%
Population Mitotic Cells (%) [5]: 33%
Population Normal (%) [5]: 82%
Population Pyknosed Nuclei (%) [5]: 18%
Population Tubulin-Different-Phenotype (%) [5]: 64%
Total Cell Count [5]: 154
Population Apoptotic (%) [6]: 0%
Population Fragmented Nuclei (%) [6]: 19%
Population Healthy Nuclei (%) [6]: 80%
Population Hoechst High Intensity Objects (%) [6]: 8%
Population Membrane Permeable-Phenotype (%) [6]: 16%
Population Mitochondria Different-Phenotype (%) [6]: 8%
Population Mitotic Cells (%) [6]: 0%
Population Normal (%) [6]: 91%
Population Pyknosed Nuclei (%) [6]: 0%
Population Tubulin-Different-Phenotype (%) [6]: 20%
Total Cell Count [6]: 79
Population Apoptotic (%) [7]: 53%
Population Fragmented Nuclei (%) [7]: 24%
Population Healthy Nuclei (%) [7]: 15%
Population Hoechst High Intensity Objects (%) [7]: 21%
Population Membrane Permeable-Phenotype (%) [7]: 56%
Population Mitochondria Different-Phenotype (%) [7]: 18%
Population Mitotic Cells (%) [7]: 46%
Population Normal (%) [7]: 78%
Population Pyknosed Nuclei (%) [7]: 60%
Population Tubulin-Different-Phenotype (%) [7]: 93%
Total Cell Count [7]: 133
Population Apoptotic (%) [8]: 100%
Population Fragmented Nuclei (%) [8]: 12%
Population Healthy Nuclei (%) [8]: 24%
Population Hoechst High Intensity Objects (%) [8]: 25%
Population Membrane Permeable-Phenotype (%) [8]: 94%
Population Mitochondria Different-Phenotype (%) [8]: 88%
Population Mitotic Cells (%) [8]: 0%
Population Normal (%) [8]: 74%
Population Pyknosed Nuclei (%) [8]: 62%
Population Tubulin-Different-Phenotype (%) [8]: 88%
Total Cell Count [8]: 34
Population Apoptotic (%) [9]: 57%
Population Fragmented Nuclei (%) [9]: 50%
Population Healthy Nuclei (%) [9]: 39%
Population Hoechst High Intensity Objects (%) [9]: 20%
Population Membrane Permeable-Phenotype (%) [9]: 24%
Population Mitochondria Different-Phenotype (%) [9]: 1%
Population Mitotic Cells (%) [9]: 42%
Population Normal (%) [9]: 79%
Population Pyknosed Nuclei (%) [9]: 9%
Population Tubulin-Different-Phenotype (%) [9]: 36%
Total Cell Count [9]: 184
Population Apoptotic (%) [10]: 50%
Population Fragmented Nuclei (%) [10]: 40%
Population Healthy Nuclei (%) [10]: 58%
Population Hoechst High Intensity Objects (%) [10]: 21%
Population Membrane Permeable-Phenotype (%) [10]: 23%
Population Mitochondria Different-Phenotype (%) [10]: 0%
Population Mitotic Cells (%) [10]: 50%
Population Normal (%) [10]: 78%
Population Pyknosed Nuclei (%) [10]: 1%
Population Tubulin-Different-Phenotype (%) [10]: 63%
Total Cell Count [10]: 220
Population Apoptotic (%) [11]: 58%
Population Fragmented Nuclei (%) [11]: 34%
Population Healthy Nuclei (%) [11]: 25%
Population Hoechst High Intensity Objects (%) [11]: 34%
Population Membrane Permeable-Phenotype (%) [11]: 39%
Population Mitochondria Different-Phenotype (%) [11]: 26%
Population Mitotic Cells (%) [11]: 41%
Population Normal (%) [11]: 65%
Population Pyknosed Nuclei (%) [11]: 40%
Population Tubulin-Different-Phenotype (%) [11]: 91%
Total Cell Count [11]: 137
Population Apoptotic (%) [12]: 80%
Population Fragmented Nuclei (%) [12]: 37%
Population Healthy Nuclei (%) [12]: 16%
Population Hoechst High Intensity Objects (%) [12]: 33%
Population Membrane Permeable-Phenotype (%) [12]: 77%
Population Mitochondria Different-Phenotype (%) [12]: 0%
Population Mitotic Cells (%) [12]: 20%
Population Normal (%) [12]: 66%
Population Pyknosed Nuclei (%) [12]: 46%
Population Tubulin-Different-Phenotype (%) [12]: 100%
Total Cell Count [12]: 81
